# Assay results taken from ChEMBL document CHEMBL1123647, “(+)-cis-8-Hydroxy-1-methyl-2-(di-n-propylamino)tetralin: a potent and highly stereoselective 5-hydroxytryptamine receptor agonist” (1987).
# Experiments:
# Format in all cases: functional
# Conditions in all cases: sc
# Rattus norvegicus [1] = experiment: Effective dose required for half maximal decrease of DOPA accumulation after subcutaneous administration in limbic tissue of rat brain
# Outline: (§1)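 Reserpinized rats (reserpine 5 mg/kg ip) received compound in saline sc. Brain DOPA was measured by HPLC with electrochemical detection. ED50 is the dose giving a half-maximal decrease of DOPA formation, from a dose-response curve of three to five dose levels, n = 3. Maximal reduction was taken as 65% of control for limbic tissue and 80% for striatum.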
# Rattus norvegicus [2] = experiment: Effective dose required for half maximal decrease of 5-HTP formation after subcutaneous administration of compound in limbic tissue of rat brain
# Outline: (§2)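 Reserpinized rats (reserpine 5 mg/kg ip, in glucose solution with a little acetic acid). Compounds were dissolved in saline, pH near neutral, and given sc. Brain 5-HTP was measured by HPLC with electrochemical detection. ED50 is the dose giving a half-maximal decrease of 5-HTP formation in that brain part, from a dose-response curve of five to six dose levels, n = 3-4.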
# Rattus norvegicus [3] = experiment: Effective dose required for half maximal decrease of 5-HTP formation after subcutaneous administration of compound in striatum tissue of rat brain; outline: as §2
# Rattus norvegicus [4] = experiment: Effective dose required for half maximal decrease of DOPA accumulation after subcutaneous administration in striatum tissue of rat brain; outline: as §1
# Rattus norvegicus [5] = experiment: Effective dose required for half maximal decrease of 5-HTP formation after subcutaneous administration of compound in hemispheres (cortex) for rat brain; outline: as §2
Structure (SMILES),ED50 (Rattus norvegicus [1]) [µmol/kg],ED50 (Rattus norvegicus [2]) [µmol/kg],ED50 (Rattus norvegicus [3]) [µmol/kg],ED50 (Rattus norvegicus [4]) [µmol/kg],ED50 (Rattus norvegicus [5]) [µmol/kg]
CCCN(CCC)[C@@H]1CCc2cccc(O)c2C1,> 45,0.061,0.065,> 45,0.077
CCCN(CCC)[C@@H]1CCc2cccc(O)c2[C@H]1C,> 50,> 50,> 50,> 50,> 50
CCCN(CCC)[C@@H]1CCc2cccc(OC)c2[C@@H]1C,1.71,0.53,0.6,1.88,0.77
CCCN(CCC)[C@@H]1CCc2cccc(O)c2[C@@H]1C.Cl,> 50,,,> 50,
CCCN(CCC)[C@@H]1CCc2cccc(OC)c2[C@H]1C,> 50,> 50,> 50,> 50,> 50
